Test results from ChEMBL document CHEMBL1154778, “Synthesis and biological evaluation of C-5 methyl substituted 4-arylthio and 4-aryloxy-3-Iodopyridin-2(1H)-one type anti-HIV agents” (J Med Chem, 2009).
pIC50: −log10 of the molar value.

How the values were obtained:
[1] = test system: Human immunodeficiency virus 1; assay: Antiviral activity against HIV1 HXB2 harboring Y181C mutant reverse transcriptase infected in human MT4 cells after 5 days by MTT assay; type: functional, organism-based; settings: Human immunodeficiency virus 1, HXB2, MT4, 120 h
In short: (§1)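 Mutant viruses were made by recombining the mutant PR-RT sequence into a PR-RT-deleted HIV-1 HXB2 proviral clone. MT4 cells were grown in RPMI 1640 with 10% FCS and antibiotics. Virus at 200 CCID50/well and 30000 cells/well were incubated with varied compound concentrations for 5 days at 37 °C, 5% CO2. MTT viability gave IC50, the concentration giving 50% infection versus the drug-free control.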

[2] = Selectivity index, ratio of CC50 for human MT4 cells to IC50 for HIV-1 LAI harboring wild type reverse transcriptase infected in human MT4 cells; type: functional
In short: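 Cytotoxicity was measured in mock-infected MT4 cultures (30000 cells/well) given the same compound concentration range, run in parallel with the infected cultures for 5 days at 37 °C, 5% CO2, with MTT viability. CC50 was the concentration reducing viability by 50% versus the drug-free control. SI was CC50 divided by IC50 against HIV-1 LAI.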

[3] = test system: Human immunodeficiency virus 1; assay: Antiviral activity against HIV-1 LAI harboring wild type reverse transcriptase infected in human MT4 cells after 5 days by MTT assay; type: functional, organism-based; settings: Human immunodeficiency virus 1, LAI, MT4, 120 h
In short: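 MT4 cells were kept in RPMI 1640 with 10% fetal calf serum and antibiotics at 37 °C, 5% CO2. A range of compound concentrations was incubated with HIV-1 LAI at 200 CCID50/well and 30000 MT4 cells/well for 5 days at 37 °C. Cell viability was read by MTT, and IC50 was the concentration giving 50% infection versus the drug-free control.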

[4] = test system: Human immunodeficiency virus 1; assay: Antiviral activity against HIV1 HXB2 harboring Y188L mutant reverse transcriptase infected in human MT4 cells after 5 days by MTT assay; type: functional, organism-based; settings: Human immunodeficiency virus 1, HXB2, MT4, 120 h; in short: as §1
[5] = test system: Human immunodeficiency virus 1; assay: Antiviral activity against HIV1 HXB2 harboring K103N mutant reverse transcriptase infected in human MT4 cells after 5 days by MTT assay; type: functional, organism-based; settings: Human immunodeficiency virus 1, HXB2, MT4, 120 h; in short: as §1

Row | SMILES | pIC50 [1] | Ratio CC50/IC50 [2] | pIC50 [3] | pIC50 [4] | pIC50 [5]
1 | Cc1cc(C)cc(Oc2c(CSCc3cccc(C#N)c3)c(C)[nH]c(=O)c2I)c1 | 8.20 | 19953 | 8.50 | 6.10 | 8.80
2 | Cc1cc(C)cc(Oc2c(CN3CC=CC3)c(C)[nH]c(=O)c2I)c1 | 7.30 | 15848 | 8.40 | 6.90 | 8.10
3 | CCOCc1c(C)[nH]c(=O)c(I)c1Sc1cc(C)cc(C)c1 | 7.50 | 50119 | 8.70 | 6.60 | 8.90
4 | Cc1cc(C)cc(Oc2c(CN3CCCC(C(N)=O)C3)c(C)[nH]c(=O)c2I)c1 (configuration not stated) |  | >10000 | 8.00 |  | 
5 | Cc1cc(C)cc(Oc2c(COCCO)c(C)[nH]c(=O)c2I)c1 | 7.50 | >50119 | 8.70 | 6.30 | 7.40
6 | CCOCc1c(C)[nH]c(=O)c(I)c1Oc1cc(C)cc(C)c1 | 8.20 | >158489 | 9.20 | 6.90 | 8.20
7 | COCCOCc1c(C)[nH]c(=O)c(I)c1Oc1cc(C)cc(C)c1 | 8.00 | >63096 | 8.80 | 6.80 | 7.30
8 | Cc1cc(C)cc(Oc2c(CSCc3cccs3)c(C)[nH]c(=O)c2I)c1 | 7.70 | >39811 | 8.60 | 7.40 | 9.00
9 | Cc1cc(C)cc(Oc2c(Cn3ncc4ccccc43)c(C)[nH]c(=O)c2I)c1 |  | >3981 | 8.10 |  | 
10 | Cc1cc(C)cc(Oc2c(Cn3ccnn3)c(C)[nH]c(=O)c2I)c1 | 7.50 | >39810 | 8.60 | 7.10 | 8.10
11 | Cc1cc(C)cc(Oc2c(Cn3ccnc3Br)c(C)[nH]c(=O)c2I)c1 |  | >3981 | 8.10 |  | 
12 | Cc1cc(C)cc(Sc2c(Cn3ccnc3)c(C)[nH]c(=O)c2I)c1 | 8.10 | 15849 | 8.90 | 7.30 | 9.10
13 | Cc1cc(C)cc(Sc2c(Cn3nc(C)nc3C)c(C)[nH]c(=O)c2I)c1 | 7.40 | >31623 | 8.50 | 6.80 | 7.50
14 | Cc1cc(C)cc(Sc2c(Cn3cnc(C)n3)c(C)[nH]c(=O)c2I)c1 | 7.80 | >125893 | 9.10 | 7.00 | 8.70
15 | CNC(=O)CSCc1c(C)[nH]c(=O)c(I)c1Sc1cc(C)cc(C)c1 | 7.40 | >63096 | 8.80 | 6.10 | 8.40
16 | Cc1cc(C)cc(Sc2c(Cn3ncnc3C)c(C)[nH]c(=O)c2I)c1 | 7.50 | >12589 | 8.70 | 6.50 | 7.80
17 | CCOC(=O)CC1CN(Cc2c(C)[nH]c(=O)c(I)c2Sc2cc(C)cc(C)c2)CCO1 (configuration not stated) | 7.60 | 25119 | 8.60 | 7.30 | 9.21
18 | Cc1cc(C)cc(Sc2c(CN(C)CCC#N)c(C)[nH]c(=O)c2I)c1 | 7.20 | >31623 | 8.60 | 6.00 | 8.20
19 | Cc1cc(C)cc(Sc2c(CN3CCN(C(=O)c4ccco4)CC3)c(C)[nH]c(=O)c2I)c1 |  | 398 | 8.00 |  | 
20 | Cc1cc(C)cc(Sc2c(CNC=O)c(C)[nH]c(=O)c2I)c1 | 7.50 | >79433 | 8.90 | 6.70 | 8.90

Row | SMILES | pIC50 [1] | Ratio CC50/IC50 [2] | pIC50 [3] | pIC50 [4] | pIC50 [5]
21 | Cc1cc(C)cc(Sc2c(Cn3cccc3)c(C)[nH]c(=O)c2I)c1 | 7.50 | 19953 | 8.60 | 6.80 | 9.00
22 | Cc1cc(C)cc(Sc2c(Cn3nc(-c4ccco4)nc3C)c(C)[nH]c(=O)c2I)c1 | 7.50 | >50119 | 8.70 | 7.50 | 7.90
23 | Cc1cc(C)cc(Sc2c(CSCCc3cnccn3)c(C)[nH]c(=O)c2I)c1 | 7.50 | >39811 | 8.70 | 6.70 | 8.30
24 | COCC1CN(Cc2c(C)[nH]c(=O)c(I)c2Sc2cc(C)cc(C)c2)CCO1 (configuration not stated) | 7.60 | >50119 | 8.90 | 6.90 | 9.00
25 | Cc1cc(C)cc(Sc2c(CN3CCOC(CCO)C3)c(C)[nH]c(=O)c2I)c1 (configuration not stated) | 7.50 | 31623 | 8.80 | 6.70 | 8.80
26 | Cc1cc(C)cc(Sc2c(Cn3cccc3C#N)c(C)[nH]c(=O)c2I)c1 |  | >31623 | 9.00 |  | 
27 | Cc1cc(C)cc(Sc2c(Cn3cnc(C)c3C#N)c(C)[nH]c(=O)c2I)c1 | 7.50 | >79433 | 8.90 | 7.00 | 8.90
28 | Cc1cc(C)cc(Sc2c(CN3CCOCC3)c(C)[nH]c(=O)c2I)c1 | 7.50 | 7943 | 8.90 | 6.80 | 8.90
29 | Cc1cc(C)cc(Sc2c(CN3CCOC(CC#N)C3)c(C)[nH]c(=O)c2I)c1 (configuration not stated) | 7.60 | 25119 | 8.80 | 7.00 | 9.00
30 | CCOC(=O)CSCc1c(C)[nH]c(=O)c(I)c1Oc1cc(C)cc(C)c1 |  | >10000 | 8.00 |  | 
31 | Cc1cc(C)cc(Oc2c(Cn3cnc(C)n3)c(C)[nH]c(=O)c2I)c1 | 7.50 | >25118 | 8.40 | 6.90 | 7.80
32 | CNC(=O)CSCc1c(C)[nH]c(=O)c(I)c1Oc1cc(C)cc(C)c1 | 7.70 | >60096 | 8.80 | 6.80 | 8.40
33 | Cc1cc(C)cc(Oc2c(Cn3cncn3)c(C)[nH]c(=O)c2I)c1 | 8.00 | >50118 | 8.70 | 7.00 | 8.40
34 | Cc1cc(C)cc(Sc2c(CN)c(C)[nH]c(=O)c2I)c1 | 6.10 |  | 7.70 | < 5.00 | 6.80
35 | Cc1cc(C)cc(Sc2c(Cn3ccnc3C#N)c(C)[nH]c(=O)c2I)c1 |  | >31623 | 9.00 |  | 
36 | Cc1cc(C)cc(Sc2c(Cn3cncn3)c(C)[nH]c(=O)c2I)c1 | 8.10 | >25119 | 9.00 | 6.90 | 9.00
37 | CCSCc1c(C)[nH]c(=O)c(I)c1Sc1cc(C)cc(C)c1 | 7.50 | >15849 | 8.50 | 6.20 | 8.30
38 | Cc1cc(C)cc(Sc2c(Cn3ccnn3)c(C)[nH]c(=O)c2I)c1 | 8.00 | >50119 | 8.70 | 7.30 | 9.00
39 | Cc1cc(C)cc(Sc2c(CN3CCOC(CN(C)C)C3)c(C)[nH]c(=O)c2I)c1 (configuration not stated) | 6.80 | >5012 | 8.30 | 6.00 | 
